Experiments:
[1] = test system: HT29 colon cancer xenografts; details: single agent; ref Ihle et al, 2005; Koul et al, 2010; cited from earlier work
[2] = test system: Patient-derived SCCHN xenografts; details: PX-866 and docetaxel compared with either agent alone; ref Bowles et al, 2011; cited from earlier work
PI-3Kβ = details: read-out: IC50 against PI-3Kβ; ref Wipf et al, 2004; cited from earlier work
A-549 NSCLC xenografts = details: single agent; ref Ihle et al, 2005; Koul et al, 2010; cited from earlier work
incurable solid tumours = experiment: Phase 1 antitumour activity of PX-866 with docetaxel; assay type: in vivo, human
Procedure, shortened: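 Test compound given orally at 4, 6 or 8 mg daily (fasting) with docetaxel 75 mg m−2 IV every 21 days. In cycle 1, docetaxel was given on day 1 and the test compound started on day 8. Response was assessed about every 6 weeks by RECIST 1.1, with PSA per PCWG allowed in mCRPC. PFS ran from consent to progression or death. Archival tumour was genotyped for PIK3CA/KRAS by shifted termination assay.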

PI3Kα = details: read-out: IC50 against PI3Kα; ref Wipf et al, 2004; cited from earlier work
U87 glioma xenografts = details: single agent; ref Ihle et al, 2005; Koul et al, 2010; cited from earlier work
[3] = Phase 1 safety monitoring of PX-866 with docetaxel; assay type: in vivo, human
Procedure, shortened: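 Open-label dose escalation in cohorts of 6–9 patients at 4, 6 or 8 mg oral daily test compound plus docetaxel 75 mg m−2 IV every 21 days, with dexamethasone premedication. All patients receiving ≥1 dose had vital signs, labs and exams; AEs were graded by NCI CTCAE v4.02. DLTs included related grade ≥3 events, febrile grade 3/4 neutropenia, platelets <25 000 per μl and ANC <500 per μl for >7 days.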

SMILES: C=CCN(/C=C1/C(=O)O[C@H](COC)[C@@]2(C)C1=C(O)C(=O)C1=C2[C@H](OC(C)=O)C[C@]2(C)C(=O)CC[C@@H]12)CC=C [PX-866]
- tumour growth [1]: delays tumour growth
- tumour suppression [2]: enhanced tumour suppression
- IC50 (PI-3Kβ): 88 ± 27 nM
- tumour growth (A-549 NSCLC xenografts): delays tumour growth
- evaluable patients remaining on study in excess of 180 days (incurable solid tumours; 11 out of 35): 31%
- best response: partial response (PR) (incurable solid tumours; 35 evaluable patients (2 patients)): 6%
- best response: disease progression (PD) (incurable solid tumours; 35 evaluable patients (11 patients)): 31%
- median PFS, PIK3CA-MUT/KRAS-WT (incurable solid tumours; N=6, range: 49–334, P=0.23 vs WT/WT): 175 days
- median PFS, mutational status unknown (incurable solid tumours; N=12, range: 1–569): 77.5 days
- median PFS, PIK3CA-WT/KRAS-WT (incurable solid tumours; N=20, range: 1–342): 49 days
- PR+SD rate (incurable solid tumours; evaluable patients): 69%
- overall median progression-free survival (PFS) (incurable solid tumours; range: 1–569): 73.5 days
- patients with tumour shrinkage of ⩾15% (incurable solid tumours; ten patients): 29%
- IC50 (PI3Kα): 39 ± 21 nM
- tumour growth (U87 glioma xenografts): delays tumour growth
- patients requiring PX-866 dose reductions ([3]; 4 out of 43, all in the 8 mg cohort, vomiting and/or diarrhoea): 9%
- Treatment-emergent AE: Alopecia ([3]; PX-866 4 mg + docetaxel, N=10): 2 (20) N (%)
- Treatment-emergent AE: Anaemia ([3]; PX-866 4 mg + docetaxel, N=10): 2 (20) N (%)
- Treatment-emergent AE: Arthralgia ([3]; PX-866 4 mg + docetaxel, N=10): 0 (0) N (%)
- Treatment-emergent AE: Asthenia ([3]; PX-866 4 mg + docetaxel, N=10): 1 (10) N (%)
- Treatment-emergent AE: Bone pain ([3]; PX-866 4 mg + docetaxel, N=10): 0 (0) N (%)
- Treatment-emergent AE: Cough ([3]; PX-866 4 mg + docetaxel, N=10): 2 (20) N (%)
- Treatment-emergent AE: Decreased appetite ([3]; PX-866 4 mg + docetaxel, N=10): 1 (10) N (%)
- Treatment-emergent AE: Dehydration ([3]; PX-866 4 mg + docetaxel, N=10): 3 (30) N (%)
- Treatment-emergent AE: Diarrhoea ([3]; PX-866 4 mg + docetaxel, N=10): 7 (70) N (%)
- Treatment-emergent AE: Dizziness ([3]; PX-866 4 mg + docetaxel, N=10): 1 (10) N (%)
- Treatment-emergent AE: Dysgeusia ([3]; PX-866 4 mg + docetaxel, N=10): 2 (20) N (%)
- Treatment-emergent AE: Epistaxis ([3]; PX-866 4 mg + docetaxel, N=10): 1 (10) N (%)
- Treatment-emergent AE: Fatigue ([3]; PX-866 4 mg + docetaxel, N=10): 6 (60) N (%)
- Treatment-emergent AE: Hypokalemia ([3]; PX-866 4 mg + docetaxel, N=10): 2 (20) N (%)
- Treatment-emergent AE: Nausea ([3]; PX-866 4 mg + docetaxel, N=10): 5 (50) N (%)
- Treatment-emergent AE: Neutropenia ([3]; PX-866 4 mg + docetaxel, N=10): 6 (60) N (%)
- Treatment-emergent AE: Oedema peripheral ([3]; PX-866 4 mg + docetaxel, N=10): 4 (40) N (%)
- Treatment-emergent AE: Oropharyngeal pain ([3]; PX-866 4 mg + docetaxel, N=10): 1 (10) N (%)
- Treatment-emergent AE: Pyrexia ([3]; PX-866 4 mg + docetaxel, N=10): 1 (10) N (%)
- Treatment-emergent AE: Stomatitis ([3]; PX-866 4 mg + docetaxel, N=10): 1 (10) N (%)
- Treatment-emergent AE: Vomiting ([3]; PX-866 4 mg + docetaxel, N=10): 3 (30) N (%)
- Treatment-emergent AEs, frequency by severity: Grade 1 ([3]; PX-866 4 mg + docetaxel, N=10): 32 (56) N (%)
- Treatment-emergent AEs, frequency by severity: Grade 2 ([3]; PX-866 4 mg + docetaxel, N=10): 10 (18) N (%)
- Treatment-emergent AEs, frequency by severity: Grade 3 ([3]; PX-866 4 mg + docetaxel, N=10): 8 (14) N (%)
- Treatment-emergent AEs, frequency by severity: Grade 4 ([3]; PX-866 4 mg + docetaxel, N=10): 7 (12) N (%)
- Treatment-emergent AEs, frequency by severity: Grade 5 ([3]; PX-866 4 mg + docetaxel, N=10): 0 (0) N (%)
- Treatment-emergent AE: Alopecia ([3]; PX-866 6 mg + docetaxel, N=10): 6 (60) N (%)
- Treatment-emergent AE: Anaemia ([3]; PX-866 6 mg + docetaxel, N=10): 2 (20) N (%)
- Treatment-emergent AE: Arthralgia ([3]; PX-866 6 mg + docetaxel, N=10): 2 (20) N (%)
- Treatment-emergent AE: Asthenia ([3]; PX-866 6 mg + docetaxel, N=10): 4 (40) N (%)
- Treatment-emergent AE: Bone pain ([3]; PX-866 6 mg + docetaxel, N=10): 4 (40) N (%)
- Treatment-emergent AE: Constipation ([3]; PX-866 6 mg + docetaxel, N=10): 3 (30) N (%)
- Treatment-emergent AE: Cough ([3]; PX-866 6 mg + docetaxel, N=10): 5 (50) N (%)
- Treatment-emergent AE: Decreased appetite ([3]; PX-866 6 mg + docetaxel, N=10): 4 (40) N (%)
- Treatment-emergent AE: Dehydration ([3]; PX-866 6 mg + docetaxel, N=10): 1 (10) N (%)
- Treatment-emergent AE: Diarrhoea ([3]; PX-866 6 mg + docetaxel, N=10): 8 (80) N (%)
- Treatment-emergent AE: Dizziness ([3]; PX-866 6 mg + docetaxel, N=10): 2 (20) N (%)
- Treatment-emergent AE: Dysgeusia ([3]; PX-866 6 mg + docetaxel, N=10): 3 (30) N (%)
- Treatment-emergent AE: Epistaxis ([3]; PX-866 6 mg + docetaxel, N=10): 2 (20) N (%)
- Treatment-emergent AE: Fatigue ([3]; PX-866 6 mg + docetaxel, N=10): 7 (70) N (%)
- Treatment-emergent AE: Hypokalemia ([3]; PX-866 6 mg + docetaxel, N=10): 1 (10) N (%)
- Treatment-emergent AE: Nausea ([3]; PX-866 6 mg + docetaxel, N=10): 4 (40) N (%)
- Treatment-emergent AE: Neutropenia ([3]; PX-866 6 mg + docetaxel, N=10): 5 (50) N (%)
- Treatment-emergent AE: Oedema peripheral ([3]; PX-866 6 mg + docetaxel, N=10): 6 (60) N (%)
- Treatment-emergent AE: Oropharyngeal pain ([3]; PX-866 6 mg + docetaxel, N=10): 1 (10) N (%)
- Treatment-emergent AE: Pyrexia ([3]; PX-866 6 mg + docetaxel, N=10): 4 (40) N (%)
- Treatment-emergent AE: Stomatitis ([3]; PX-866 6 mg + docetaxel, N=10): 4 (40) N (%)
- Treatment-emergent AE: Vomiting ([3]; PX-866 6 mg + docetaxel, N=10): 5 (50) N (%)
- Treatment-emergent AEs, frequency by severity: Grade 1 ([3]; PX-866 6 mg + docetaxel, N=10): 36 (49) N (%)
- Treatment-emergent AEs, frequency by severity: Grade 2 ([3]; PX-866 6 mg + docetaxel, N=10): 30 (41) N (%)
- Treatment-emergent AEs, frequency by severity: Grade 3 ([3]; PX-866 6 mg + docetaxel, N=10): 5 (7) N (%)
- Treatment-emergent AEs, frequency by severity: Grade 4 ([3]; PX-866 6 mg + docetaxel, N=10): 3 (4) N (%)
- Treatment-emergent AEs, frequency by severity: Grade 5 ([3]; PX-866 6 mg + docetaxel, N=10): 0 (0) N (%)
- Treatment-emergent AE: Alopecia ([3]; PX-866 8 mg + docetaxel, N=23): 4 (17) N (%)
